Reference: ChEMBL document CHEMBL1125789, “Synthesis and selective class III antiarrhythmic activity of novel N-heteroaralkyl-substituted 1-(aryloxy)-2-propanolamine and related propylamine derivatives” (J Med Chem, 1991)

What was measured:
Canis familiaris [1] = species on record: Canis familiaris; experiment: Maximum rate of rise of the upstroke of transmembrane potential, in canine Purkinje Fibers at a concentration of 3.0 uM at 1000 ms (simulating normal heart rate); assay type: functional; set-up: unit not given here; details: Canis lupus familiaris, Purkinje fiber
How it was run: (§1)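 Isolated canine Purkinje fiber bundles were driven by square-wave pulses 2.0 ms long at 2× threshold and equilibrated ≥1 h to steady state. Each concentration was superfused 45–60 min before recording, and action potentials were sampled at 4–6 sites per fiber in control and after drug, giving Vmax and APD to −60 mV.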

Canis familiaris [2] = species on record: Canis familiaris; experiment: Maximum rate of rise of the upstroke of transmembrane potential, in canine Purkinje Fibers at a concentration of 3.0 uM at 300 ms (simulating tachycardia); assay type: functional; set-up: unit not given here; details: Canis lupus familiaris, Purkinje fiber; how it was run: as §1
Canis familiaris [3] = species on record: Canis familiaris; experiment: repolarization to reach -60mV, in canine Purkinje Fibers at a concentration of 3.0 uM at 1000 ms (simulating normal heart rate); assay type: functional, Canis lupus familiaris, Purkinje fiber
How it was run: (§2)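 Purkinje fiber bundles were stimulated with square-wave current pulses of 2.0 ms at twice threshold and equilibrated for at least 1 h, or until action potential parameters were steady. Each concentration was superfused for 45-60 min to reach steady state. Action potentials were recorded at four to six sites per fiber, under control and after drug.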

Canis familiaris [4] = species on record: Canis familiaris; experiment: Repolarization to reach -60mV, in canine Purkinje Fibers at a concentration of 3.0 uM at 300 ms (simulating tachycardia); assay type: functional, Canis lupus familiaris, Purkinje fiber; how it was run: as §1
Canis familiaris [5] = species on record: Canis familiaris; experiment: Repolarization to reach -60mV, in canine Purkinje Fibers at a concentration of 1.0 uM at 300 ms (simulating tachycardia); assay type: functional, Canis lupus familiaris, Purkinje fiber; how it was run: as §1
Canis familiaris [6] = species on record: Canis familiaris; experiment: repolarization to reach -60mV, in canine Purkinje Fibers at a concentration of 0.3 uM at 1000 ms (simulating normal heart rate); assay type: functional, Canis lupus familiaris, Purkinje fiber; how it was run: as §2
Canis familiaris [7] = species on record: Canis familiaris; experiment: repolarization to reach -60mV, in canine Purkinje Fibers at a concentration of 1.0 uM at 1000 ms (simulating normal heart rate); assay type: functional, Canis lupus familiaris, Purkinje fiber; how it was run: as §2
Canis familiaris [8] = species on record: Canis familiaris; experiment: Maximum rate of rise of the upstroke of transmembrane potential, in canine Purkinje Fibers at a concentration of 1.0 uM at 1000 ms (simulating normal heart rate); assay type: functional; set-up: unit not given here; details: Canis lupus familiaris, Purkinje fiber; how it was run: as §1
Canis familiaris [9] = species on record: Canis familiaris; experiment: Maximum rate of rise of the upstroke of transmembrane potential, in canine Purkinje Fibers at a concentration of 0.3 uM at 1000 ms (simulating normal heart rate); assay type: functional; set-up: unit not given here; details: Canis lupus familiaris, Purkinje fiber; how it was run: as §1
Canis familiaris [10] = species on record: Canis familiaris; experiment: Maximum rate of rise of the upstroke of transmembrane potential, in canine Purkinje Fibers at a concentration of 0.3 uM at 300 ms (simulating tachycardia); assay type: functional; set-up: unit not given here; details: Canis lupus familiaris, Purkinje fiber; how it was run: as §1
Canis familiaris [11] = species on record: Canis familiaris; experiment: Maximum rate of rise of the upstroke of transmembrane potential, in canine Purkinje Fibers at a concentration of 1.0 uM at 300 ms (simulating tachycardia); assay type: functional; set-up: unit not given here; details: Canis lupus familiaris, Purkinje fiber; how it was run: as §1
Canis familiaris [12] = species on record: Canis familiaris; experiment: Repolarization to reach -60mV, in canine Purkinje Fibers at a concentration of 0.3 uM at 300 ms (simulating tachycardia); assay type: functional, Canis lupus familiaris, Purkinje fiber; how it was run: as §1
Canis familiaris [13] = experiment: Ventricular effective refractory period by the compound in open chest anesthetized dog, after iv administration at a dose of 5.0 mg/kg.; assay type: functional, Canis lupus familiaris, Heart; set-up: unit not given here
Canis familiaris [14] = experiment: Mean arterial pressure by the compound in open chest anesthetized dog, after iv administration at a dose of 5.0 mg/kg.; assay type: functional, Canis lupus familiaris, Artery; set-up: unit not given here
How it was run: (§3)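 Hemodynamics (heart rate, mean arterial pressure) recorded in pentobarbital-anesthetized (30 mg/kg iv, 5 mg/kg per h maintenance) open-chest mongrel dogs during the refractoriness study at BCL 300 ms. Readings were taken before and after iv or intraduodenal compound and expressed as change from control.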

Canis familiaris [15] = experiment: Atrial effective refractory period by the compound in open chest anesthetized dog, after iv administration at a dose of 5.0 mg/kg.; assay type: functional, Canis lupus familiaris, Cardiac atrium; set-up: unit not given here
How it was run: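 Open-chest mongrel dogs under sodium pentobarbital anesthesia (30 mg/kg iv plus 5 mg/kg per h), paced at basic cycle length 300 ms. Atrial effective refractory period was determined by electrical stimulation before and after iv or intraduodenal compound and reported as change from control.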

Canis familiaris [16] = experiment: Ventricular conduction time by the compound in open chest anesthetized dog, after iv administration at a dose of 5.0 mg/kg.; assay type: functional, Canis lupus familiaris, Heart; set-up: unit not given here
How it was run: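 Mongrel dogs were anesthetized with sodium pentobarbital (30 mg/kg iv, then 5 mg/kg per h), the chest opened, and the heart paced at BCL 300 ms. Compound was given iv or intraduodenally. Ventricular conduction time was taken as the interval between electrograms at the proximal and distal sites of the recording electrode array. 2-5 dogs per dose.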

Canis familiaris [17] = experiment: Heart beat by the compound in open chest anesthetized dog, after iv administration at a dose of 5.0 mg/kg.; assay type: functional, Canis lupus familiaris; set-up: unit not given here; how it was run: as §3
Canis familiaris [18] = experiment: Atrial conduction time by the compound in open chest anesthetized dog, after iv administration at a dose of 5.0 mg/kg.; assay type: functional, Canis lupus familiaris, Cardiac atrium; set-up: unit not given here
How it was run: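 Mongrel dogs anesthetized with sodium pentobarbital (30 mg/kg iv, then 5 mg/kg per h), chest opened, paced at BCL 300 ms. Atrial conduction time was taken as the interval between electrograms recorded at the proximal and distal sites of the atrial recording electrode array, before and after iv or intraduodenal dosing. Values are changes from control.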

Canis familiaris [19] = species on record: Canis familiaris; experiment: repolarization to reach -60mV, in canine Purkinje Fibers at a concentration of 0.10 uM at 1000 ms (simulating normal heart rate); assay type: functional, Canis lupus familiaris, Purkinje fiber; how it was run: as §2
Canis familiaris [20] = species on record: Canis familiaris; experiment: Maximum rate of rise of the upstroke of transmembrane potential, in canine Purkinje Fibers at a concentration of 0.10 uM at 1000 ms (simulating normal heart rate); assay type: functional; details: Canis lupus familiaris, Purkinje fiber; how it was run: as §1
Canis familiaris [21] = species on record: Canis familiaris; experiment: Maximum rate of rise of the upstroke of transmembrane potential, in canine Purkinje Fibers at a concentration of 0.10 uM at 300 ms (simulating tachycardia); assay type: functional; details: Canis lupus familiaris, Purkinje fiber; how it was run: as §1
Canis familiaris [22] = species on record: Canis familiaris; experiment: Repolarization to reach -60mV, in canine Purkinje Fibers at a concentration of 0.10 uM at 300 ms (simulating tachycardia); assay type: functional, Canis lupus familiaris, Purkinje fiber; how it was run: as §1

SMILES	Vmax (Canis familiaris [1])	Vmax (Canis familiaris [2])	APD (Canis familiaris [3])	APD (Canis familiaris [4])	other results
Cn1c(N2CCN(CC(O)COc3ccc(NS(C)(=O)=O)cc3)CC2)nc2ccccc21 (stereo not given)	-3	-9	83%	21%	
CN(Cc1ccc2ccccc2n1)CC(O)COc1ccc(-c2nn[nH]n2)cc1 (stereo not given)	-10	4	11%	4%	
CN(Cc1ccc2ccccc2n1)C[C@@H](O)COc1ccc(NS(C)(=O)=O)cc1	4	-1	70%	27%	APD (Canis familiaris [5]): 22%; APD (Canis familiaris [6]): 25%; APD (Canis familiaris [7]): 48%; Vmax (Canis familiaris [8]): 6; Vmax (Canis familiaris [9]): 9; Vmax (Canis familiaris [10]): -4; Vmax (Canis familiaris [11]): -9; APD (Canis familiaris [12]): 12%
CN(Cc1ccc2cc(F)ccc2n1)CC(O)COc1ccc(NS(C)(=O)=O)cc1 (stereo not given)	11	8	55%	22%	APD (Canis familiaris [5]): 19%; APD (Canis familiaris [6]): 31%; APD (Canis familiaris [7]): 50%; Vmax (Canis familiaris [8]): 5; Vmax (Canis familiaris [9]): 3; Vmax (Canis familiaris [10]): 3; Vmax (Canis familiaris [11]): 4; APD (Canis familiaris [12]): 12%
CN(CCCOc1ccc(NS(C)(=O)=O)cc1)Cc1ccc2ccccc2n1	5	3	45%	22%	VERP (Canis familiaris [13]): 30; MBP (Canis familiaris [14]): -11; AERP (Canis familiaris [15]): 52; VCT (Canis familiaris [16]): 1; HR (Canis familiaris [17]): -23; ACT (Canis familiaris [18]): -6
Cc1nc2ccccc2nc1CN(C)CC(O)COc1ccc(-n2ccnc2)cc1 (stereo not given)	13	10	69%	24%	
CN(CCCOc1ccc(NS(C)(=O)=O)cc1)Cc1cnc2ccccc2n1	-16	-14	62%	27%	
CN(Cc1ccc2ccccc2n1)CC(O)COc1ccc(C#N)cc1 (stereo not given)	19	8	41%	0%	
CN(Cc1cnc2ccccc2n1)CC(O)COc1ccc(NS(C)(=O)=O)cc1 (stereo not given)	1	6	26%	8%	
CN(Cc1nc2ccccc2[nH]1)CC(O)COc1ccc(NS(C)(=O)=O)cc1 (stereo not given)	1	-11	14%	3%	
COc1ccc2nc(CN(C)CC(O)COc3ccc(NS(C)(=O)=O)cc3)ccc2c1 (stereo not given)	0	-6	54%	16%	
CS(=O)(=O)Nc1ccc(OCCCN(Cc2ccc3cc(NS(C)(=O)=O)ccc3n2)C2CCCC2)cc1					APD (Canis familiaris [19]): 30%; Vmax (Canis familiaris [20]): 7; Vmax (Canis familiaris [21]): 8; APD (Canis familiaris [22]): 13%
